Laboratory results reported in ChEMBL document CHEMBL2203144, “Synthesis and evaluation of antimicrobial activity of 4H-pyrimido[2,1-b]benzothiazole, pyrazole and benzylidene derivatives of curcumin” (Eur J Med Chem, 2012).
The source made the active and inactive calls. The calls are words filed in the database; no cut-off is given here.

What was measured:
Aspergillus fumigatus [1] = experiment: Antifungal activity against Aspergillus fumigatus after 72 hrs by agar disk diffusion method; assay type: functional
How it was run: (§1)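 Sterile filter-paper discs dipped in the acetone dilutions of compound (20–0.315 µM/mL), then dried to remove acetone. Sabouraud dextrose agar plates spread with 1 mL fungal culture. Discs placed aseptically; one drug-free disc served as growth control; fluconazole reference. Plates incubated upright 72 h at 28 °C. Zone of inhibition measured in mm with a scale.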

Providencia rettgeri = experiment: Antibacterial activity against Providencia rettgeri DRDE after 24 hrs by broth microdilution method; assay type: functional
How it was run: (§2)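 Microwell broth dilution in brain heart infusion broth (nutrient broth adjusted to pH 7.0). Inoculum from 16 h cultures, adjusted to 0.5 McFarland (1.5 × 10⁸ CFU/mL). 10 µL compound (serial dilutions 20 down to 0.625 or 0.312 µM/mL) plus 10 µL culture added to 150 µL broth. Incubated 24 h at 37 °C. MIC95 is the lowest concentration with no turbidity. Ciprofloxacin reference; inoculum and broth controls.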

Bacillus cereus = experiment: Antibacterial activity against Bacillus cereus MTCC 7350 after 24 hrs by broth microdilution method; assay type: functional; how it was run: as §2
Aspergillus flavus [2] = experiment: Antifungal activity against Aspergillus flavus after 72 hrs by agar disk diffusion method; assay type: functional; how it was run: as §1
Aspergillus fumigatus [3] = experiment: Antifungal activity against Aspergillus fumigatus after 72 hrs by broth dilution method; assay type: functional
How it was run: (§3)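 Compounds and fluconazole reference were dissolved in acetone at 120 µM/mL and serially diluted to 20–0.315 µM/mL. 10 µL compound plus 10 µL fungal culture broth added to 150 µL Sabouraud dextrose medium per well. Optical density recorded, then incubated 72 h at 28 °C. MIC95 taken from absence of turbidity. Acetone-at-same-dilution solvent control.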

Pseudomonas aeruginosa = experiment: Antibacterial activity against Pseudomonas aeruginosa ATCC 23564 after 24 hrs by broth microdilution method; assay type: functional; how it was run: as §2
Escherichia coli = experiment: Antibacterial activity against Escherichia coli ATCC 35218 after 24 hrs by broth microdilution method; assay type: functional; how it was run: as §2
[4] = Cytotoxicity against human L123 cells after 48 hrs by MTT assay; assay type: cell-based
How it was run: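 MTT assay. 2×10³ cells per well in MEM + 10% FBS, attached 24 h, then treated at 5, 10, 20, 50 and 100 µM/mL for 48 h; controls received medium with 0.2% DMSO. Duplicate treatments. Cells PBS-washed, given MTT (stock 1 mg/mL) for 4 h at 37 °C. Formazan dissolved in DMSO, read at 590 nm. IC50 is the concentration reducing viability by 50%.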

Aspergillus niger [5] = experiment: Antifungal activity against Aspergillus niger after 72 hrs by agar disk diffusion method; assay type: functional; how it was run: as §1
Salmonella typhi = experiment: Antibacterial activity against Salmonella typhi ATCC 15499 after 24 hrs by broth microdilution method; assay type: functional, Salmonella enterica subsp. enterica serovar Typhi
How it was run: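 Broth microdilution in brain heart infusion broth in microwells. Inoculum was prepared from 16 h cultures adjusted to the 0.5 McFarland standard (1.5 × 10⁸ CFU/mL). Compounds were serially diluted from 20 down to 0.625 µM/mL and added to the broth, followed by the bacterial culture. Plates were incubated 24 h at 37 °C, with optical density read. MIC95 was the lowest concentration giving no turbidity. Inoculum and broth controls were included.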

Staphylococcus aureus = experiment: Antibacterial activity against Staphylococcus aureus ATCC 11632 after 24 hrs by broth microdilution method; assay type: functional; how it was run: as §2
Aspergillus flavus [6] = experiment: Antifungal activity against Aspergillus flavus after 72 hrs by broth dilution method; assay type: functional; how it was run: as §3
Aspergillus niger [7] = experiment: Antifungal activity against Aspergillus niger after 72 hrs by broth dilution method; assay type: functional; how it was run: as §3

Structure (SMILES): COc1cc(/C=C/C(=O)C(=Cc2ccccc2O)C(=O)/C=C/c2ccc(O)c(OC)c2)ccc1O
- inhibition zone (IZ) (Aspergillus fumigatus [1]): 20 mm
- MIC95 (Providencia rettgeri): 1.25 uM/ml
- MIC95 (Bacillus cereus): 1.25 uM/ml
- inhibition zone (IZ) (Aspergillus flavus [2]): inactive
- MIC95 (Aspergillus fumigatus [3]): 2.5 uM/ml
- MIC95 (Pseudomonas aeruginosa): 1.25 uM/ml
- MIC95 (Escherichia coli): 2.5 uM/ml
- IC50 [4]: 50 uM/ml
- inhibition zone (IZ) (Aspergillus niger [5]): 17 mm
- MIC95 (Salmonella typhi): 5 uM/ml
- MIC95 (Staphylococcus aureus): 1.25 uM/ml
- MIC95 (Aspergillus flavus [6]): inactive
- MIC95 (Aspergillus niger [7]): 2.5 uM/ml

Structure (SMILES): COc1cc(/C=C/C(=O)C2=C(/C=C/c3ccc(O)c(OC)c3)N=C3Sc4ccccc4N3C2c2ccc([N+](=O)[O-])cc2)ccc1O (centres undefined)
- inhibition zone (IZ) (Aspergillus fumigatus [1]): 15 mm
- MIC95 (Providencia rettgeri): 10 uM/ml
- MIC95 (Bacillus cereus): 2.5 uM/ml
- inhibition zone (IZ) (Aspergillus flavus [2]): inactive
- MIC95 (Aspergillus fumigatus [3]): 20 uM/ml
- MIC95 (Pseudomonas aeruginosa): 10 uM/ml
- MIC95 (Escherichia coli): 5 uM/ml
- IC50 [4]: > 100 uM/ml
- inhibition zone (IZ) (Aspergillus niger [5]): 10 mm
- MIC95 (Salmonella typhi): 20 uM/ml
- MIC95 (Staphylococcus aureus): inactive
- MIC95 (Aspergillus flavus [6]): inactive
- MIC95 (Aspergillus niger [7]): 10 uM/ml

Structure (SMILES): COc1cc(C=C(C(=O)/C=C/c2ccc(O)c(OC)c2)C(=O)/C=C/c2ccc(O)c(OC)c2)ccc1O
- inhibition zone (IZ) (Aspergillus fumigatus [1]): inactive
- MIC95 (Providencia rettgeri): 2.5 uM/ml
- MIC95 (Bacillus cereus): 1.25 uM/ml
- inhibition zone (IZ) (Aspergillus flavus [2]): 20 mm
- MIC95 (Aspergillus fumigatus [3]): inactive
- MIC95 (Pseudomonas aeruginosa): 2.5 uM/ml
- MIC95 (Escherichia coli): inactive
- IC50 [4]: > 100 uM/ml
- inhibition zone (IZ) (Aspergillus niger [5]): inactive
- MIC95 (Salmonella typhi): 5 uM/ml
- MIC95 (Staphylococcus aureus): 2.5 uM/ml
- MIC95 (Aspergillus flavus [6]): 1.25 uM/ml
- MIC95 (Aspergillus niger [7]): inactive
